Measured values of several laboratories.
Protocols differ between the studies behind these lines.
Target: Interleukin-1 receptor-associated kinase 1 (IRAK1, Homo sapiens, UniProt P51617)

SMILES	observed	mode	method	concentration	quantity	result
CC(C)(C)c1nc2c(s1)c1nc(N)ncc1c1ccc(NS(=O)(=O)c3c(F)cccc3F)c(F)c12	enzyme activity	inhibitor	radiometric	1 µM	remaining activity	90%
O=C(Nc1ccc(Oc2ccc(F)cc2)cc1)N1CCc2ncccc2[C@H]1c1ccc(F)cc1	cell-free assay		competition with immobilised ligand	1 µM	remaining binding	88%
N#CCCc1ccc2c(c1)-c1[nH]c3ccc([N+](=O)[O-])cc3c1CC(=O)N2	cell-free assay			0.5 µM	remaining signal	74.9%
COc1cc(Nc2cnc(C#N)c(O[C@H](C)CN(C)C)n2)ncc1-c1cnn(C)c1	enzyme activity	inhibitor	radiometric	1 µM	remaining activity	17%
Cc1ccc(Nc2nccc(N(C)c3ccc4c(C)n(C)nc4c3)n2)cc1S(N)(=O)=O	enzyme activity	inhibitor		0.3 µM	inhibition	-6%
CNC(=O)Nc1ccc2c(c1)CC[C@@]21OC(=O)N(CC(=O)N(Cc2ccc(F)cc2)[C@@H](C)C(F)(F)F)C1=O	cell-free assay		competition with immobilised ligand	1 µM	remaining binding	71%
CNC(=O)c1cc(Oc2ccc(NC(=O)Nc3ccc(Cl)c(C(F)(F)F)c3)cc2)ccn1	enzyme activity	inhibitor		0.3 µM	inhibition	-4%
O=C(Nc1cnn(-c2csc(C(=O)NC3COC3)c2)c1)Nc1ccccc1Cl	enzyme activity	inhibitor		5 µM	remaining activity	112%
CN1CC(Oc2cnc(C#N)cc2-c2ccn3nc(NC(=O)C4CC4)cc3c2)C1	enzyme activity	inhibitor		1 µM	inhibition	38%
Cc1cc(C)c(-n2ccn3nc(-c4cccnc4)cc23)cc1NC(=O)c1cc(C#N)cc(S(F)(F)(F)(F)F)c1	cell-free assay		competition with immobilised ligand	0.1 µM	remaining binding	87.3%
CCN(CC)CCNC(=O)c1c(C)[nH]c(/C=C2\C(=O)Nc3ccc(F)cc32)c1C	enzyme activity	inhibitor		0.3 µM	inhibition	31%
Cc1ccc(NC(=O)c2ccc(C)c(C(F)(F)F)c2)cc1C#Cc1nn(C2CCC(O)CC2)c2ncnc(N)c12 (stereo not drawn)	cell-free assay			10 µM	remaining signal	30%
COc1ccc2c(c1)O[C@H](c1ccc(OC)c(OC)c1)C[C@@H]2NC(=O)C1(c2ccc3c(c2)OC(F)(F)O3)CC1	cell-free assay		competition with immobilised ligand	1 µM	remaining binding	93%
CCCOc1ccc(OC)c(F)c1C(=O)c1ccc(C(=O)N[C@@H]2CNC[C@H]2NC(=O)c2ccc3[nH]ncc3c2)cc1	enzyme activity	inhibitor		10 µM	remaining activity	49%
Oc1cccc(-c2nc(N3CCOCC3)c3oc4ncccc4c3n2)c1	cell-free assay			0.5 µM	remaining signal	84.2%
CCCCNc1ncc2c(-c3ccc(F)cc3)nn(C[C@H]3CC[C@H](N)CC3)c2n1	target engagement in cells	inhibitor	chemoproteomics	20 mM	inhibition	51.5%
CC(=O)N1CCC(c2ccc(C(=O)NC3=NCCN3)cc2C(F)(F)F)CC1	cell-free assay		competition with immobilised ligand	1 µM	remaining binding	78%
CC/C(=N\NC(=O)NCc1cccc(O)c1)c1ccc(O)c(C)c1O	enzyme activity	inhibitor		0.1 µM	inhibition	-0.6%
FC(F)(F)Oc1cccc(-c2cnc3ccc(-c4ccncc4)nn23)c1	enzyme activity	inhibitor	radiometric	1 µM	activity vs control	52%
COc1cc(Cl)c(C(=O)N[C@@H](CN[C@H]2CC[C@@H](N)CC2)Cc2ccc(C#N)cc2)cc1-c1ccc(CN[C@H](C)c2ccc(C)cc2)o1	enzyme activity	inhibitor		1 µM	remaining activity	97%
CN(C)C1CCN(CC#Cc2nn(C3CCCC3)c3nc(NCc4ccccc4)ncc23)C1 (stereo not drawn)	enzyme activity	inhibitor	FRET	10 µM	inhibition	37%
c1ccc(N2CCN(Cc3nc4ccccc4[nH]3)CC2)nc1	binding		competition with immobilised ligand	1 µM	remaining binding	100%
COc1cc(-c2cc(-c3ccc(N4CCNCC4)cc3)cnc2C)cc(OC)c1OC	enzyme activity	inhibitor		1 µM	inhibition	1%
Cc1nc(N2CC[C@@H](O)C2)ncc1-c1cc(C(F)(F)F)cc2[nH]ncc12	binding		competition with immobilised ligand	1 µM	remaining binding	100%
COc1ccc(COc2ccc(Cc3cnc(N)nc3N)cc2OC)cc1	cell-free assay			0.5 µM	remaining signal	123%
Cc1ccc(C(=O)NCc2ccsc2)cc1C#Cc1cn(C(C)C)c2ncnc(N)c12	enzyme activity	inhibitor		1 µM	activity vs control	86%
COc1cccc2c(NCc3ccccc3)nc(-n3c(N)nc4ccccc43)nc12	target engagement in cells	inhibitor	chemoproteomics	20 mM	inhibition	-2.2%
Cc1cc(NC(=O)c2cccc3cc(-c4cccc5[nH]nc(N)c45)ccc23)ccc1F	enzyme activity	inhibitor		0.1 µM	activity vs control	100%
CN(C)CC#Cc1ccc(OCCCc2sc(N3CCc4cccc(C(=O)Nc5nc6ccccc6s5)c4C3)nc2C(=O)O)c(F)c1	cell-free assay		competition with immobilised ligand	1 µM	remaining binding	100%
Cc1ccc(C(=O)Nc2ccc(CN3CCN(C)CC3)c(C(F)(F)F)c2)cc1C#Cc1cnc2cccnn12	enzyme activity	inhibitor		23.5 nM	remaining activity	54%
